This note sets out measurements from the array DNA melting data of Ke et al. (doi:10.1101/2024.01.08.574731).

Series [1] is described as follows: folding enthalpy; higher = less favourable; fluorescence melt of hairpins on a sequencing array, two-state fit. As to conditions: sodium 0.088 M. Summed up:
(§1)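 Cy3 signals were normalised both to pre-quench Cy3 and to control constructs. They came from library hairpins carrying annealed Cy3 and quencher oligos on a sequenced MiSeq flow cell, imaged in 50 mM Na-HEPES pH 8.0, 25 mM NaCl, in 2.5 °C steps up to 60 °C. Bootstrapped two-state fits gave melting temperature and folding enthalpy, and four replicates were combined by inverse variance. Fitted temperatures were then raised by 9.35 °C to match UV melts.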

The nature of series [2]: melting temperature; fluorescence melt of hairpins on a sequencing array, two-state fit, raised by 9.35 °C to match UV melts. The following applies: sodium 0.088 M. Summed up:
as §1

In the case of GGGAAGCGAAAGCTGCCC (((.(((....))).))), in series [1], the folding enthalpy was -96.9 kJ/mol. Moreover, the Tm in series [2] was found to be 65.2 °C.

Regarding GGGAAGGGAAACCTTCCC (((((((....))))))), the folding enthalpy in series [1] was -149 kJ/mol. Besides, the Tm in series [2] was 65.4 °C.

Consider GGGAATCGAAAGATCCCC (((.(((....))).))), for which the folding enthalpy in series [1] was -104 kJ/mol. The Tm in series [2] is 51.5 °C.

For GGGAATGCGAAAGCACCC (((..(((....)))))), in series [1], the folding enthalpy was -81.3 kJ/mol. Also, the Tm in series [2] was 42.3 °C.

GGGAATGGAAACACTCCC ((((.((....)).)))): the folding enthalpy in series [1] was -123 kJ/mol. The Tm in series [2] came to 36.9 °C.

As to GGGAATGGAAACATCCCC (((.(((....))).))), the folding enthalpy in series [1] is -103 kJ/mol. Further, in series [2], the Tm stood at 42.2 °C.

For the sequence GGGACACGAAAGTGACCC (((.(((....))).))), the folding enthalpy in series [1] is -155 kJ/mol. Besides, the Tm in series [2] was 62.9 °C.

As for GGGACACGAAAGTGCCCC (((.(((....))).))), the folding enthalpy in series [1] was -158 kJ/mol. Also, the Tm in series [2] was 63.1 °C.

As for GGGACAGGAAACCGTCCC (((((.(....).))))), the folding enthalpy in series [1] is -152 kJ/mol. Further, the Tm in series [2] turned out to be 52.8 °C.

GGGACAGGAAACTATCCC ((((.((....)).)))): in series [1], the folding enthalpy was -123 kJ/mol. Besides, the Tm in series [2] is 35.4 °C.

On to GGGACCGAAAGGTCACCC ((((((....)))..))), for which the folding enthalpy in series [1] is -51 kJ/mol. In series [2], the Tm is 56.9 °C.

For the sequence GGGACCGAAAGGTCTCCC ((((((....)))..))), the folding enthalpy in series [1] is -48.8 kJ/mol. Moreover, the Tm in series [2] was determined as 51.9 °C.

For GGGACCGAAAGGTTCCCC ((((((....)))..))), the folding enthalpy in series [1] was -64.5 kJ/mol. In series [2], the Tm amounted to 59.7 °C.

As to GGGACCGGAAACGGCCCC (((.(((....))).))), the folding enthalpy in series [1] is -155 kJ/mol. Besides, in series [2], the Tm was 62.5 °C.

With GGGACCGGAAACGGTCTC (.(((((....))))).), the folding enthalpy in series [1] was -55.1 kJ/mol. In series [2], the Tm is 59.2 °C.

In the case of GGGACCGGAAACGGTTCC ((.((((....)))).)), the folding enthalpy in series [1] is -178 kJ/mol. For the same sequence, the Tm in series [2] came to 62.6 °C.

For the sequence GGGACCTCGAAAGAGCCC (((..(((....)))))), in series [1], the folding enthalpy is -81.3 kJ/mol. The Tm in series [2] was found to be 35.3 °C.

Turning to GGGACGGGAAACCATCCC ((((.((....)).)))), the folding enthalpy in series [1] is -132 kJ/mol. Also, the Tm in series [2] was found to be 44.7 °C.

Consider GGGACGGGAAACCGCCCC (((.(((....))).))), for which, in series [1], the folding enthalpy was -185 kJ/mol. Also, the Tm in series [2] was 57.3 °C.

As to GGGACGGGAAACTGTCCC (((((.(....).))))), the folding enthalpy in series [1] was -167 kJ/mol. Also, in series [2], the Tm turned out to be 57.8 °C.

On to GGGACTACGAAAGTACCC (((..(((....)))))), for which, in series [1], the folding enthalpy is -81.5 kJ/mol. Further, the Tm in series [2] amounted to 36.1 °C.

Regarding GGGACTCGAAAGAGCCC (((.(((....)))))), the folding enthalpy in series [1] is -120 kJ/mol. Also, the Tm in series [2] amounted to 54.9 °C.

For GGGACTGGAAACAATCCC ((((.((....)).)))), the folding enthalpy in series [1] was -116 kJ/mol. Besides, the Tm in series [2] is 37.9 °C.

Consider GGGACTGGAAACGGTTCC ((.((.(....).)).)), for which the folding enthalpy in series [1] was -79.2 kJ/mol. Further, the Tm in series [2] turned out to be 42 °C.

Regarding GGGAGACGAAAGTCGCCC (((.(((....))).))), the folding enthalpy in series [1] was -138 kJ/mol. In series [2], the Tm was determined as 66 °C.

For the sequence GGGAGCGAAAGCTAACCC ((((((....)))..))), in series [1], the folding enthalpy was -67.3 kJ/mol. In series [2], the Tm is 45 °C.

As to GGGAGCGAAAGCTTCCCC ((((((....)))..))), in series [1], the folding enthalpy is -54.1 kJ/mol. Besides, in series [2], the Tm is 61 °C.

As for GGGAGCGGAAACGCCCCC (((.(((....))).))), the folding enthalpy in series [1] was -115 kJ/mol. In addition, in series [2], the Tm was 61.4 °C.

For GGGAGCGGAAACGCTCTC (.(((((....))))).), the folding enthalpy in series [1] is -60.6 kJ/mol. In series [2], the Tm was 58.4 °C.

Regarding GGGAGGACGAAAGTCCCC (((..(((....)))))), the folding enthalpy in series [1] is -48.4 kJ/mol. The Tm in series [2] worked out at 53.1 °C.

GGGAGTCCGAAAGGACCC (((..(((....)))))): the folding enthalpy in series [1] was -58.5 kJ/mol. Besides, the Tm in series [2] was 53.6 °C.

Turning to GGGAGTCGAAAGACGCCC (((.(((....))).))), the folding enthalpy in series [1] was -125 kJ/mol. In addition, in series [2], the Tm was 64.3 °C.

In the case of GGGAGTGGAAACGCTCTC (.(((.(....).))).), the folding enthalpy in series [1] is -74.5 kJ/mol. Besides, the Tm in series [2] came to 39.7 °C.

As for GGGAGTGGAAACGCTTCC ((.((.(....).)).)), the folding enthalpy in series [1] was -86.5 kJ/mol. The Tm in series [2] is 39 °C.

In the case of GGGATAGAAATATCCC ((((((....)))))), the folding enthalpy in series [1] is -127 kJ/mol. In addition, the Tm in series [2] amounted to 51.1 °C.

In the case of GGGATAGGAAACTATCTC (.(((((....))))).), the folding enthalpy in series [1] is -106 kJ/mol. In addition, the Tm in series [2] came to 39.8 °C.
